# From ChEMBL document CHEMBL1125056, “Heterosubstituted anthracene-9,10-dione analogues. The synthesis and antitumor evaluation of 5,8-bis[(aminoalkyl)amino]naphtho[2,3-b] thiophene-4,9-diones” (1990)
# Legend:
# L1210 [1] = experiment: Compound was tested for the concentration required to inhibit L1210 murine leukemia cell growth by 50% of control; format: functional; conditions: Mus musculus, read-out: ID50 (the source's name)
# In short: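 L1210 cells grown in suspension in McCoy's 5A with 10% horse serum, glutamine, penicillin and streptomycin at 37 °C in 10% CO2. Drug was added from DMSO to 5 × 10^4 cells/mL at final 0.01, 0.1 and 10 μg/mL. After 72 h continuous exposure, cells were counted on a Coulter counter.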
# L1210 [2] = experiment: T/C in % was determined against L1210 murine leukemia cells at a dose of 50 x3 mg/kg
# L1210 [3] = experiment: T/C in % was determined against L1210 murine leukemia cells at a dose of 12.5 x3 mg/kg; format: functional, Mus musculus
# L1210 [4] = experiment: T/C in % was determined against L1210 murine leukemia cells at a dose of 25 x3 mg/kg; 60 - day survivors =1/6; format: functional, Mus musculus
# L1210 [5] = experiment: T/C in % was determined against L1210 murine leukemia cells at a dose of 8 x3 mg/kg; 60 - day survivors =1/6; format: functional, Mus musculus
# L1210 [6] = experiment: T/C in % was determined against L1210 murine leukemia cells at a dose of 4 x3 mg/kg 60 - day survivors =3/6; format: functional, Mus musculus
# L1210 [7] = experiment: T/C in % was determined against L1210 murine leukemia cells at a dose of 12.5 x2 mg/kg; 60 - day survivors =1/6; format: functional, Mus musculus
# P388 leukemia (mouse) [8] = experiment: T/C in % was determined against P388 murine leukemia cells at a dose of 100 x1 mg/kg; Toxic
# L1210 [9] = experiment: T/C in % was determined against L1210 murine leukemia cells at a dose of 25 x3 mg/kg; 60 - day survivors =0/6; format: functional, Mus musculus
# P388 leukemia (mouse) [10] = experiment: T/C in % was determined against P388 murine leukemia cells at a dose of 50 x2 mg/kg; 60 - day survivors =0/6
# L1210 [11] = experiment: T/C in % was determined against L1210 murine leukemia cells at a dose of 50 x3 mg/kg; 60 - day survivors =0/6; format: functional, Mus musculus
# P388 leukemia (mouse) [12] = experiment: T/C in % was determined against P388 murine leukemia cells at a dose of 25 x2 mg/kg; 60 - day survivors =0/6
# L1210 [13] = experiment: T/C in % was determined against L1210 murine leukemia cells at a dose of 6.25 x3 mg/kg; 60 - day survivors =1/6; format: functional, Mus musculus
# L1210 [14] = experiment: T/C in % was determined against L1210 murine leukemia cells at a dose of 25x3 mg/kg; 60 - day survivors =3/6; format: functional, Mus musculus
# L1210 [15] = experiment: T/C in % was determined against L1210 murine leukemia cells at a dose of 12.5x2 mg/kg; 60 - day survivors =0/6; format: functional, Mus musculus
smiles,measurement,setting,value
O=C1c2ccsc2C(=O)c2c(NCCO)ccc(NCCO)c21,IC50,L1210 [1],> 10 µg/mL
O=C1c2ccccc2C(=O)c2c(NCCNCCO)ccc(NCCNCCO)c21 [AMETANTRONE],T/C,L1210 [2],146%
same,T/C,L1210 [3],177%
same,T/C,L1210 [4],203%
NCCNc1ccc(NCCN)c2c1C(=O)c1ccsc1C2=O,T/C,L1210 [5],400%
same,T/C,L1210 [6],325%
same,IC50,L1210 [1],0.026 µg/mL
same,T/C,L1210 [7],386%
CN(C)CCNc1ccc(NCCN(C)C)c2c1C(=O)c1ccsc1C2=O,T/C,P388 leukemia (mouse) [8],Toxic
same,T/C,L1210 [9],107%
same,IC50,L1210 [1],0.038 µg/mL
same,T/C,P388 leukemia (mouse) [10],128%
same,T/C,L1210 [11],109%
same,T/C,P388 leukemia (mouse) [12],108%
O=C1c2ccsc2C(=O)c2c(NCCNCCO)ccc(NCCNCCO)c21,T/C,L1210 [13],403%
same,T/C,L1210 [14],333%
same,IC50,L1210 [1],0.064 µg/mL
O=C1c2ccsc2C(=O)c2c(NCCN3CC3)ccc(NCCN3CC3)c21,T/C,L1210 [15],104%
same,IC50,L1210 [1],0.0035 µg/mL
same,T/C,P388 leukemia (mouse) [10],114%
same,T/C,P388 leukemia (mouse) [12],112%
O=C1c2ccsc2C(=O)c2c(NCCBr)ccc(NCCBr)c21,IC50,L1210 [1],5.2 µg/mL
